This is an account of results in ChEMBL document CHEMBL1125451, “Structure-activity studies of a novel bicyclic oxytocin antagonist” (J Med Chem, 1992).

Active and inactive are the calls of the source. No cut-off for these calls is given here. Numbered stars: 1 amine (or outer) side, 2 acyl side, 3 side chain; on linkers, the order of the positions; unused ones are H or OH. Bridge positions count the residues as written; N and C are the ends. Square brackets hold non-standard residues; d marks the D form. Peptide text beside a SMILES is read from it. * marks the point of attachment. X1 = CC(C)(CC(=O)[*:1])S[*:2]; Mpa = O=C(O)CCS; For = O=C*

The subject of test [1] is Rattus norvegicus. As to the kind of experiment: (§1) In vivo oxytocin antagonistic activity […] was determined by galactogogic assay. The class given is functional.
Test [2] concerns Rattus norvegicus. As to the kind of experiment: (§2) In vivo pressor activity by vasopressin assay in rats. It counts as functional.
Another test addresses T1, Oxytocin receptor (Rattus norvegicus, UniProt P70536).
T1 sequence (P70536 whole entry): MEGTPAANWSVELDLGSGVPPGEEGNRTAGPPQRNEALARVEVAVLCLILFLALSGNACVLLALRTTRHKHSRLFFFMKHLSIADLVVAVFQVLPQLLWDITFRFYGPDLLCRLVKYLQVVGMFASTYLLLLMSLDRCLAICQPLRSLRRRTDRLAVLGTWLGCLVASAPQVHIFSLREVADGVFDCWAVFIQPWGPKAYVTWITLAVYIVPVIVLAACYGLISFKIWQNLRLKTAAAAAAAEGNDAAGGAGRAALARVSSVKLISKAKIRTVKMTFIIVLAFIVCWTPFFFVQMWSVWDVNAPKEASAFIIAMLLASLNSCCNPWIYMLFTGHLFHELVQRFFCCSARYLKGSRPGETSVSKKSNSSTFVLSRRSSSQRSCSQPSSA
Nature of the test: In vitro Oxytocin receptor antagonistic activity against rat uterine strips. The class given is functional. As to conditions: read-out: pA2 (converted). The method in brief: (§3)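 Isolated uterine strips from Wistar rats estrogenized 24-48 h beforehand, tested in Munsick's solution by the Holton method. Cumulative oxytocin dose-response curves were constructed, with antagonist added to the bath 1 min before the oxytocin curve was started. Antagonism expressed as pA2.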

In test [3] the test system is Rattus norvegicus. The description is as §1. It counts as functional, organism-based. To be noted: read-out: pA2 (converted).
The test system of test [4] is Rattus norvegicus. Nature of the test: In vivo pressor activity by vasopressin assay in rats(inactive up to dose 2*10e-2). The class given is functional.
Test [5] concerns Rattus norvegicus. The test is described as §2. The class given is functional, organism-based. As to conditions: read-out: pA2 (converted).
The species entered for test [6] is Rattus norvegicus. As to the kind of experiment: In vitro oxytocin antagonistic activity against rat uterine strips. The class given is functional. As to conditions: read-out: pA2 (converted). The method in brief:
as §3

Test [7] relates to Rattus norvegicus. Nature of the test: In vivo pressor activity by vasopressin assay in rats; o = inactive up to dose 2*10e-2. It counts as functional, organism-based.
The species entered for test [8] is Rattus norvegicus. Nature of the test: In vitro oxytocin antagonistic activity against rat uterine strips; o = inactive up to dose 2*10e-2. The class given is functional. Put shortly: as §3

`CC[C@H](C)[C@@H]1NC(=O)[C@H](Cc2ccc(O)cc2)NC(=O)[C@@H](N)CSSC[C@@H](C(=O)N2CCC[C@H]2C(=O)N[C@@H](CC(C)C)C(=O)NCC(N)=O)NC(=O)[C@H](CC(N)=O)NC(=O)[C@H](CCC(N)=O)NC1=O` [OXYTOCIN]: the values for the Activity in the test with Rattus norvegicus [1] and with Rattus norvegicus [2] were 450 IU mg-1 and 3.1 IU mg-1, respectively.

As to `CC[C@H](C)[C@@H]1NC(=O)[C@H](Cc2ccc(O)cc2)NC(=O)CCSSC[C@@H]2NC(=O)[C@H](CC(N)=O)NC(=O)[C@H](CCC(=O)NCCCC[C@@H](C(=O)NCC(N)=O)NC(=O)[C@@H]3CCCN3C2=O)NC1=O` ([Mpa]YIENCPKG-NH2; disulfide 1-6; lactam 4-8) [listing 1 of 2 here], the results for the Kb at Oxytocin receptor and in the test on Rattus norvegicus [3] were 6.31 nM and 1000 nM, respectively.

Turning to `CC[C@H](C)[C@@H]1NC(=O)[C@H](Cc2ccc(O)cc2)NC(=O)CC(C)(C)SSC[C@@H](C(=O)N2CCC[C@H]2C(=O)N[C@@H](CCCCN)C(=O)NCC(N)=O)NC(=O)[C@H](CC(N)=O)NC(=O)[C@H](CCC(=O)O)NC1=O` (YIENCPKG-NH2; linker N-5 via X1) [listing 1 of 2 here], on Oxytocin receptor, the Kb is 1580 nM.

Take `CC[C@H](C)[C@@H]1NC(=O)[C@H](Cc2ccc(O)cc2)NC(=O)CCSSC[C@@H](C(=O)N2CCC[C@H]2C(=O)N[C@@H](CC(C)C)C(=O)NCC(N)=O)NC(=O)[C@H](CC(N)=O)NC(=O)[C@H](CCC(N)=O)NC1=O`: the figures for the Activity in the test with Rattus norvegicus [1] and with Rattus norvegicus [2] were 541 IU mg-1 and 1.44 IU mg-1, respectively.

For the molecule `CC[C@H](C)[C@@H]1NC(=O)[C@H](Cc2ccc(O)cc2)NC(=O)CCSSC[C@@H]2NC(=O)[C@H](CC(N)=O)NC(=O)[C@H](CCC(=O)NCCCC[C@@H](C(=O)NCC(N)=O)NC(=O)[C@@H]3CCCN3C2=O)NC1=O` ([Mpa]YIENCPKG-NH2; disulfide 1-6; lactam 4-8) [listing 2 of 2 here], in the test on Rattus norvegicus [2], the Activity amounted to 0.1 IU mg-1.

As to `CC[C@H](C)[C@@H]1NC(=O)[C@H](Cc2ccc(O)cc2)NC(=O)CC(C)(C)SSC[C@@H](C(=O)N2CCC[C@H]2C(=O)N[C@@H](CCCCNC=O)C(=O)NCC(N)=O)NC(=O)[C@H](CC(N)=O)NC(=O)[C@H](CCC(N)=O)NC1=O` (YIQNCPK(For)G-NH2; linker N-5 via X1) [listing 1 of 2 here], the Activity with Rattus norvegicus [1] is listed as 1.1 IU mg-1.

As for `CC[C@H](C)[C@@H]1NC(=O)[C@H](Cc2ccc(O)cc2)NC(=O)CCSSC[C@@H](C(=O)N2CCC[C@H]2C(=O)N[C@@H](CCCCN)C(=O)NCC(N)=O)NC(=O)[C@H](CC(N)=O)NC(=O)[C@H](CCC(=O)O)NC1=O`, the Activity worked out at 9.1 IU mg-1 in the test with Rattus norvegicus [1] and 0.1 IU mg-1 with Rattus norvegicus [2].

In the test on Rattus norvegicus [1], `CC[C@H](C)[C@@H]1NC(=O)[C@H](Cc2ccc(O)cc2)NC(=O)CCSSC[C@@H](C(=O)N2CCC[C@H]2C(=O)N[C@@H](CCCCNC=O)C(=O)NCC(N)=O)NC(=O)[C@H](CC(N)=O)NC(=O)[C@H](CCC(=O)O)NC1=O` displayed an Activity of 8 IU mg-1.

For the molecule `CC[C@H](C)[C@@H]1NC(=O)[C@H](Cc2ccc(O)cc2)NC(=O)[C@@H](N)C(C)(C)SSC[C@@H](C(=O)N2CCC[C@H]2C(=O)N[C@@H](CC(C)C)C(=O)NCC(N)=O)NC(=O)[C@H](CC(N)=O)NC(=O)[C@H](CCC(N)=O)NC1=O`, the Activity in the test with Rattus norvegicus [4] was 0 IU mg-1.

Take `CC[C@H](C)[C@@H]1NC(=O)[C@H](Cc2ccc(O)cc2)NC(=O)CC(C)(C)SSC[C@@H](C(=O)N2CCC[C@H]2C(=O)N[C@@H](CCCCN)C(=O)NCC(N)=O)NC(=O)[C@H](CC(N)=O)NC(=O)[C@H](CCC(N)=O)NC1=O` (YIQNCPKG-NH2; linker N-5 via X1): on Oxytocin receptor, the Kb was 16.6 nM.

`CC[C@H](C)[C@@H]1NC(=O)[C@H](Cc2ccc(O)cc2)NC(=O)CC(C)(C)SSC[C@@H](C(=O)N2CCC[C@H]2C(=O)N[C@@H](CC(C)C)C(=O)NCC(N)=O)NC(=O)[C@H](CC(N)=O)NC(=O)[C@H](CCC(N)=O)NC1=O` (YIQNCPLG-NH2; linker N-5 via X1): the Kb with Rattus norvegicus [5] is 537 nM; in the test filed under Rattus norvegicus [6], 115 nM.

Turning to `CC[C@H](C)[C@@H]1NC(=O)[C@H](Cc2ccc(O)cc2)NC(=O)CC(C)(C)SSC[C@@H](C(=O)N2CCC[C@H]2C(=O)N[C@@H](CCCCNC=O)C(=O)NCC(N)=O)NC(=O)[C@H](CC(N)=O)NC(=O)[C@H](CCC(=O)O)NC1=O` (YIENCPK(For)G-NH2; linker N-5 via X1), in the test filed under Rattus norvegicus [6], the Kb is 7940 nM.

Consider `CC[C@H](C)[C@@H]1NC(=O)[C@H](Cc2ccc(O)cc2)NC(=O)CC(C)(C)SSC[C@@H](C(=O)N2CCC[C@H]2C(=O)N[C@@H](CCCCN)C(=O)NCC(N)=O)NC(=O)[C@H](CC(N)=O)NC(=O)[C@H](CCC(=O)O)NC1=O` (YIENCPKG-NH2; linker N-5 via X1) [listing 2 of 2 here], for which the results for the Activity with Rattus norvegicus [1] and in the test with Rattus norvegicus [2] were <0.01 IU mg-1 and 0 IU mg-1, respectively.

As for `CC[C@@H](C)[C@@H]1NC(=O)[C@@H](Cc2ccc(O)cc2)NC(=O)CCSSC[C@@H](C(=O)N2CCC[C@@H]2C(=O)N[C@@H](CCCCNC=O)C(=O)NCC(N)=O)NC(=O)[C@H](CC(N)=O)NC(=O)[C@@H](CCC(=O)O)NC1=O`, the outcome with Rattus norvegicus [7] and in the test filed under Rattus norvegicus [8] was inactive.

With `CC[C@H](C)[C@@H]1NC(=O)[C@H](Cc2ccc(O)cc2)NC(=O)CC(C)(C)SSC[C@@H](C(=O)N2CCC[C@H]2C(=O)N[C@@H](CCCCNC=O)C(=O)NCC(N)=O)NC(=O)[C@H](CC(N)=O)NC(=O)[C@H](CCC(N)=O)NC1=O` (YIQNCPK(For)G-NH2; linker N-5 via X1) [listing 2 of 2 here], the Kb was 631 nM with Rattus norvegicus [5] and 39.8 nM in the test listed under Rattus norvegicus [6].

For `CC[C@H](C)[C@@H]1NC(=O)[C@H](Cc2ccc(O)cc2)NC(=O)CCSSC[C@@H](C(=O)N2CCC[C@H]2C(=O)N[C@@H](CCCCN)C(=O)NCC(N)=O)NC(=O)[C@H](CC(N)=O)NC(=O)[C@H](CCC(N)=O)NC1=O`, the figures for the Activity in the test on Rattus norvegicus [1] and in the test with Rattus norvegicus [2] were 272 IU mg-1 and 368 IU mg-1, respectively.

On to `CC[C@H](C)[C@@H]1NC(=O)[C@H](Cc2ccc(O)cc2)NC(=O)CCSSC[C@@H](C(=O)N2CCC[C@H]2C(=O)N[C@@H](CCCCNC=O)C(=O)NCC(N)=O)NC(=O)[C@H](CC(N)=O)NC(=O)[C@H](CCC(N)=O)NC1=O`, for which the Activity is recorded as 517 IU mg-1 in the test on Rattus norvegicus [1] and 101.6 IU mg-1 in the test on Rattus norvegicus [2].
